Compounds with a hit are over-represented: about 4.9% of the library has one in this group of screens.
NPY-Y1 PAM-ag: potentiates or activates human NPY-Y1 receptor; P25929; NPY-Y1 expressing cells, potentiator/agonist activation; activation, % at 3.6 µM; actives 0.37% (n = 220,000); AID 1304; in the data active = activation above about 33%, passing the limit was not always enough;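 also: cells stimulated with NPY at EC10 then isoproterenol at EC100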
NPY2 pot ag: potentiates or activates human NPY-Y2 receptor | cells expressing NPY-Y2, potentiator/agonist read-out | actives 0.45% (n = 220,000) | activation, % at 3.6 µM | P49146 | AID 1359; in the data active = activation above about 27%;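 also: cells stimulated with NPY near EC25 plus isoproterenol at EC100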
Target sequence (P49146 whole entry, looked up): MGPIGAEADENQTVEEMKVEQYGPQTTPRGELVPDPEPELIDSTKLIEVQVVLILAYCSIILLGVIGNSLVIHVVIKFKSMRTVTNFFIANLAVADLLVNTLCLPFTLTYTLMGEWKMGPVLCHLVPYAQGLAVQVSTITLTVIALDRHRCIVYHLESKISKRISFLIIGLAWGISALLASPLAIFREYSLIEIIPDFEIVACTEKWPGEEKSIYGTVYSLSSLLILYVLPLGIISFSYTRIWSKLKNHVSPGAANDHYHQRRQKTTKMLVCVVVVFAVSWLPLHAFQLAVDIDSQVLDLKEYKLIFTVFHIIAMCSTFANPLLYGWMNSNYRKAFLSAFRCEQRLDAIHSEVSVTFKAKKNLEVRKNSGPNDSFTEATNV
NPY Y2 blocker: blocks the human neuropeptide Y Y2 receptor. inhibition, % at 2.7 µM. NPY-Y2 expressing cells, antagonist mode. AID 793. P49146. actives 0.99% (n = 140,000); in the data active = inhibition above about 17%
NPY Y1 blocker: NPY-Y1 (human) receptor antagonism; HEK293-CNG Y1 cells, membrane potential fluorescence; NPY at EC95, then isoproterenol; inhibition, % at 3.6 µM; actives 1% (n = 200,000); AID 1040;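 active = inhibition above the campaign mean inhibition of all tested compounds plus 3 SD, cut at about 20% in these data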
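Material: HEK293 cells with Y1 receptor plus CNG channel; times: compound incubation 1 h at room temperature, readout 45 min post-stimulation; signal: fluorescence, membrane potential probe; read-out basis: fluorescence ratio normalized to % inhibition between controls; benchmarks: full-block control isoproterenol-only wells, zero-block control NPY plus isoproterenol wells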
WT yeast gro inh: growth inhibition of WT yeast, mitochondrial fusion screen; mitochondrial fusion phenotypic screen, WT strain; inhibition, % at 10 µM; actives 2.1% (n = 190,000); in the data active = inhibition above about 58%; tested in S. cerevisiae
RAM inhibit: blocks the yeast RAM network; S. cerevisiae dse1pr::URA3 reporter, 5-FOA growth OD615, 2 d; analog-sensitive cbk1-as2 kinase mutant strain; inhibition, % at 50 µM; actives 1.8% (n = 190,000); AID 868;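 active = inhibition above a set limit, 3 SD over mean compound inhibition, cut at about 8.4% in these data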;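 also: inhibition rescues growth on 5-FOA so higher OD means more RAM inhibition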
Hits are given with their value; i = inactive; nt = not tested or not shown.

SMILES	NPY-Y1 PAM-ag	NPY2 pot ag	NPY Y2 blocker	NPY Y1 blocker	WT yeast gro inh	RAM inhibit
Cc1cc(C)cc(NC(=S)NCc2ccc3c(c2)OCO3)c1	i	i	i	30.3	nt	nt
COC(=O)c1ccc(CSc2ccc3nnc(-c4ccc(F)cc4)n3n2)o1	i	i	nt	i	i	i
CCC/C(C)=C/c1ccc(CC)cn1	i	i	nt	nt	nt	nt
CCCC[C@@H]1CNC(=S)N1CCc1cccc2ccccc12	i	i	nt	i	75	i
C=CCN(C(=O)c1cccc(S(=O)(=O)N2CCN(C)CC2)c1)c1nc(-c2ccccc2)cs1	i	i	i	i	59	i
CCCC(=O)C1=C(O)C(c2cccc(Oc3ccccc3)c2)CCC1=O (configuration not stated)	i	i	nt	i	67	i
CCOC(=O)c1ccc(-n2c(CC)nc3ccccc3c2=O)cc1	i	i	nt	i	i	i
CC(C)OC(=O)CSc1nc(-c2ccc(F)cc2)cc(C(F)(F)F)n1	i	i	24.8	28.2	i	i
CNC(=S)N(Cc1ccc(OC)cc1)Cc1cc2cc(C)ccc2[nH]c1=O	i	i	nt	i	i	8.5
Cc1cc(Br)ccc1OCC(=O)N(Cc1nc(-c2ccccc2)no1)C(C)C	i	i	i	i	i	11.0
CC(C)c1ccccc1OCC(=O)NC1CCCc2ccccc21 (configuration not stated)	i	i	i	i	61	i
CCOP(=O)(OCC)C(Nc1ccccn1)c1ccc(F)cc1 (configuration not stated)	i	i	i	i	i	i
COc1ccc(C2C=C(c3ccc(Br)s3)Nc3ncnn32)cc1OC (configuration not stated)	i	i	i	i	i	8.4
COCCNC(=S)N/N=C/c1ccc(OCc2ccc(C(=O)OC)cc2)c(OC)c1	i	i	i	i	i	10
COc1ccc(/C=C2\CCCC3C2=NN(C(=O)CSc2ncn[nH]2)C3c2ccc(OC)cc2)cc1 (configuration not stated)	i	i	i	i	i	8.4
O=C(OCc1cccc(F)c1)c1ccc2c(c1)-c1ccccc1C2=O	i	i	i	i	i	i
COCCn1c(SCc2ccc(C(=O)OC)o2)nc2cc(Cl)ccc2c1=O	i	i	i	i	i	9.4
COc1ccc(-c2cc(C(F)(F)F)nc(SCCC(=O)N3CCCC3)n2)cc1	i	i	i	i	i	8.8
Cc1nc(N2CCCCC2)c2c(C)c(C(=O)Nc3cccc(C(F)(F)F)c3)sc2n1	i	i	nt	i	70	i
COc1ccc(-c2[nH]c(-c3cccc(OC)c3)nc2SCC(=O)NCc2ccco2)cc1	i	i	i	i	i	i
CCCCOC(=O)NC1(C)CCS(=O)(=O)C1 (configuration not stated)	i	i	i	i	i	i
Cn1c(COc2ccc(Br)cc2)nnc1SC1CCc2ccccc2C1=O (configuration not stated)	i	i	i	i	i	i
CCCNC(=S)N1CCN(C(c2ccccc2)c2ccccc2)CC1	i	i	i	i	69	i
C=CCOc1ccc2c(c1)c(=O)cc(C(=O)O)n2CC	i	i	nt	nt	nt	nt
NNc1nc(-c2ccccc2)cc(-c2ccccc2O)n1	i	i	i	i	i	i
SMILES	NPY-Y1 PAM-ag	NPY2 pot ag	NPY Y2 blocker	NPY Y1 blocker	WT yeast gro inh	RAM inhibit
CCOC(=O)CSc1nnc(-c2ccccc2)o1	i	i	i	i	i	i
C=CCn1c(SCc2csc(C)n2)nc2sc3c(c2c1=O)CCCC3	i	i	i	i	70	9.3
CC(C)=C1C2C=CC1C(C(=O)Nc1cc(C)ccc1C)C2C(=O)O (configuration not stated)	i	i	i	i	i	i
Cc1nc(NCCc2ccc(F)cc2)c(C#N)c(C)c1[N+](=O)[O-]	i	i	i	i	i	i
Clc1nc(-c2cccnc2)nc2scc(-c3ccccc3)c12	i	i	i	i	77	i
CCC(CC)NC(=O)CON=C1c2ccccc2-c2ccccc21	i	i	i	i	i	i
Fc1ccc(-c2csc(=S)[nH]2)cc1	i	i	nt	i	62	i
CC(Nc1cc(=O)n(C)c(=O)n1C)c1ccccc1 (configuration not stated)	i	i	i	i	i	i
